Results from ChEMBL document CHEMBL3120083, “Discovery of N-[4-[6-tert-butyl-5-methoxy-8-(6-methoxy-2-oxo-1H-pyridin-3-yl)-3-quinolyl]phenyl]methanesulfonamide (RG7109), a potent inhibitor of the hepatitis C virus NS5B polymerase” (J Med Chem, 2014).
Converted amounts (≈) assume the structure as drawn.

Assays:
[1] = system: Hepatitis C virus; assay: Antiviral activity against Hepatitis C virus genotype 1b Con1 infected in human 2209-23 cells after 72 hrs by luciferase reporter gene assay; format: functional, organism-based, Hepacivirus hominis; details: isolate Con1, 2209-23, 72 h
Method in brief: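 Stable GT-1b Con1 subgenomic replicon cell line expressing a renilla luciferase reporter, used as the readout of inhibition. EC50 from luciferase signal, n 2.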

[2] = system: Hepatitis C virus; assay: Antiviral activity against Hepatitis C virus genotype 1a H77 infected in human 2209-23 cells after 72 hrs by luciferase reporter gene assay; format: functional, organism-based, Hepacivirus hominis; details: genotype 1a H77, 2209-23, 72 h
[3] = Thermodynamic solubility of the compound; format: physicochemical; details: read-out: Therm_solubility
[4] = Inhibition of N-terminal 6xHis-tagged Hepatitis C virus genotype 1b Con1 NS5B polymerase containing 21-amino acid deletion at C-terminus expressed in Escherichia coli using radiolabeled UTP as substrate after 2 hrs by scintillation counting analysis; set-up: species or system Hepatitis C virus (isolate Con1)
Method in brief: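 GT-1b Con1 NS5B polymerase (NS5B570n-Con1) activity assay run with RNA template at 3 nM and enzyme at 3 nM. IC50 reported in nM.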

[5] = system: Hepatocyte; assay: Intrinsic clearance in rat hepatocytes assessed per 10^6 cells; format: ADME, cell-based
Method in brief: (§1)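 Suspended hepatocytes (about 1.0×10^6 cells/mL) in Williams' medium E with glutamine, antibiotics, insulin, dexamethasone and 10% FCS, 37 °C, 5% CO2, shaken at 900 rpm. Compound at 0.1–10.0 μM. Stopped with methanol plus internal standard at 2–180 min. Parent remaining by LC/MS/MS peak area ratio, in duplicate.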

[6] = system: Hepatocyte; assay: Intrinsic clearance in human hepatocytes assessed per 10^6 cells; format: ADME, cell-based; method in brief: as §1
[7] = system: Hepatitis C virus; assay: Ratio of EC50 for Hepatitis C virus genotype 1b Con1 in presence of human serum to EC50 for Hepatitis C virus genotype 1b Con1; format: functional, Hepacivirus hominis, isolate Con1
[8] = system: Hepatitis C virus; assay: Ratio of EC50 for Hepatitis C virus genotype 1a H77 in presence of human serum to EC50 for Hepatitis C virus genotype 1a H77; format: functional, Hepacivirus hominis
[9] = system: Hepatitis C virus; assay: Antiviral activity against Hepatitis C virus genotype 1b Con1 infected in human 2209-23 cells after 72 hrs by luciferase reporter gene assay in presence of 40% human serum; format: functional, organism-based, Hepacivirus hominis; details: isolate Con1, 2209-23, 72 h
[10] = system: Hepatitis C virus; assay: Antiviral activity against Hepatitis C virus genotype 1a H77 infected in human 2209-23 cells after 72 hrs by luciferase reporter gene assay in presence of 40% human serum; format: functional, organism-based, Hepacivirus hominis; details: genotype 1a H77, 2209-23, 72 h
[11] = Ratio of EC50 for Hepatitis C virus genotype 1a H77 to EC50 for Hepatitis C virus genotype 1b Con1; format: functional

**Q.** Which results are given for `COc1c(C(C)(C)C)cc(N2CCCNC2=O)c2ncc(-c3ccc(NS(C)(=O)=O)cc3)cc12`?
**A.** EC50 [1]: 20 nM; EC50 [2]: 64 nM

**Q.** With `COc1c(C(C)(C)C)cc(-c2ccc(C)[nH]c2=O)c2ncc(C#CCCNS(C)(=O)=O)cc12` as the compound, how does the solubility thermodynamic [3] read?
**A.** < 1 µg/mL

**Q.** And the IC50 [4]?
**A.** 5 nM

**Q.** And the EC50 [2]?
**A.** 341 nM

**Q.** With `COc1c(C(C)(C)C)cc(-c2cc(F)c[nH]c2=O)c2ncc(-c3ccc(NS(C)(=O)=O)cc3)cc12` as the compound, how does the EC50 [1] read?
**A.** 3.5 nM

**Q.** What about the EC50 [2] of the same compound?
**A.** 3.8 nM

**Q.** What does the source list for `COc1c(CC(F)(F)F)cc(-n2ccc(=O)[nH]c2=O)c2ncc(-c3ccc(NS(C)(=O)=O)cc3)cc12`?
**A.** CLH [5]: 3.7 uL/min/10^6 cells; CLH [6]: 0.8 uL/min/10^6 cells; EC50 [1]: 119 nM; EC50 [2]: 839 nM

**Q.** Which results are given for `COc1c(C(F)(F)F)cc(-n2ccc(=O)[nH]c2=O)c2ncc(-c3ccc(NS(C)(=O)=O)cc3)cc12`?
**A.** CLH [5]: 1.8 uL/min/10^6 cells; CLH [6]: 1.5 uL/min/10^6 cells; EC50 [1]: 57 nM; EC50 [2]: 821 nM

**Q.** With `CC(C)(C)c1nc(-n2ccc(=O)[nH]c2=O)c2ccc(-c3ccc(NS(C)(=O)=O)cc3)cc2n1` as the compound, how does the EC50 [2] read?
**A.** 17 nM

**Q.** With `COc1c(C(C)(C)C)cc(-c2ccc[nH]c2=O)c2ncc(N3CC[C@H](CNS(C)(=O)=O)C3)cc12` as the compound, how does the solubility thermodynamic [3] read?
**A.** 11 µg/mL (≈ 22.7 µM)

**Q.** What about the IC50 [4] of the same compound?
**A.** 0.2 nM

**Q.** What about the EC50 [2] of the same compound?
**A.** 7.9 nM

**Q.** Which results are given for `COc1c(C(C)(C)C)cc(-n2ccc(=O)[nH]c2=O)c2ccc(-c3ccc(NS(C)(=O)=O)cc3)cc12`?
**A.** EC50 [1]: 1 nM; EC50 [2]: 4 nM

**Q.** Which solubility thermodynamic [3] does the source give for `COc1c(C(C)(C)C)cc(-c2ccc(C)[nH]c2=O)c2ncc(CCCCNS(C)(=O)=O)cc12` here?
**A.** 168 µg/mL (≈ 356 µM)

**Q.** And the EC50 [2]?
**A.** > 1000 nM

**Q.** Which “Ratio EC50” value [7] does the source give for `COc1c(C(C)(C)C)cc(-n2ccc(=O)[nH]c2=O)c2ncc(-c3ccc(NS(C)(=O)=O)cc3)cc12` here?
**A.** 1.7

**Q.** What about the “Ratio EC50” value [8] of the same compound?
**A.** 1.7

**Q.** What about the EC50 [9] of the same compound?
**A.** 5.6 nM

**Q.** And the EC90 [9]?
**A.** 29 nM

**Q.** And the EC50 [10]?
**A.** 16 nM

**Q.** And the EC90 [10]?
**A.** 123 nM

**Q.** And the “Ratio EC50” value [11]?
**A.** 2.2

**Q.** And the CLH [5]?
**A.** 20 uL/min/10^6 cells

**Q.** What about the CLH [6] of the same compound?
**A.** 7.9 uL/min/10^6 cells

**Q.** What about the EC50 [1] of the same compound?
**A.** 3.2 nM

**Q.** What about the EC50 [2] of the same compound?
**A.** 7.2 nM

**Q.** For `COc1c(C(C)(C)C)cc(-c2ccc[nH]c2=O)c2ncc(-c3ccc(NS(C)(=O)=O)cc3)cc12`, which “Ratio EC50” value [7] is on record?
**A.** 0.8

**Q.** And the “Ratio EC50” value [8]?
**A.** 0.8

**Q.** What about the EC50 [9] of the same compound?
**A.** 11 nM

**Q.** What about the EC90 [9] of the same compound?
**A.** 47 nM

**Q.** And the EC50 [10]?
**A.** 4 nM

**Q.** And the EC90 [10]?
**A.** 25 nM

**Q.** And the “Ratio EC50” value [11]?
**A.** 1.7

**Q.** What about the EC50 [1] of the same compound?
**A.** 3.1 nM

**Q.** And the EC50 [2]?
**A.** 5.2 nM
